In ChEMBL document CHEMBL1153886, “Synthesis, analgesic and anti-inflammatory activities of novel 3-(4-acetamido-benzyl)-5-substituted-1,2,4-oxadiazoles” (2009):

Experiments:
Type in all cases: functional
[1] = system: Mus musculus; assay: Antiinflammatory activity against carrageenan-induced paw edema in C57BL/6 mouse assessed as increase in paw volume at 100 mg/kg, po administered 1 hr before carrageenan challenge measured 4 hrs after carrageenan challenge relative to control
Procedure, shortened: (§1)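 Male C57BL/6 mice dosed orally at 100 mg/kg as a suspension in 5% carboxymethylcellulose 1 h before challenge. 0.05 ml of 1% w/v carrageenan in 0.9% sterile saline injected subcutaneously into right hind paw plantar region under light anaesthesia. Paw volume by digital plethysmometry immediately and 4 h later. Percent inhibition ± SEM vs vehicle group; diclofenac sodium 100 mg/kg p.o. as standard.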

[2] = system: Mus musculus; assay: Antiinflammatory activity against carrageenan-induced paw edema in C57BL/6 mouse assessed as inhibition of paw edema at 100 mg/kg, po administered 1 hr before carrageenan challenge measured 4 hrs after carrageenan challenge relative to control; procedure, shortened: as §1
[3] = system: Mus musculus; assay: Analgesic activity in C57BL/6 mouse assessed as decrease in acetic acid-induced writhing at 100 mg/kg, po administered 1 hr before acetic acid challenge measured during 30 mins of acetic acid challenge relative to control; design: scale not given: the % may be the effect or the level left
Procedure, shortened: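 Male C57BL/6 mice given 100 mg/kg orally (suspension in 5% carboxymethylcellulose) 1 h before i.p. injection of 0.25 ml 0.6% v/v acetic acid. Writhes counted over 30 min after injection. Percent inhibition calculated against mean writhing count of the control group; diclofenac sodium 100 mg/kg p.o. as standard.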

| Compound | Activity [1] | inhibition in vivo at 100 mg/kg [2] | Activity [3] |
| --- | --- | --- | --- |
| CC(=O)Nc1ccc(Cc2noc(CCC(=O)Nc3ccccc3)n2)cc1 | 48% | 34.2% | -13.1% |
| COc1ccc(NC(=O)CCc2nc(Cc3ccc(NC(C)=O)cc3)no2)cc1 | 37% | 49.3% | 67.26% |
| COc1ccc(NC(=O)CCc2nc(Cc3ccc(NC(C)=O)cc3)no2)cc1F | 29% | 60.3% | 36.9% |
| COc1cccc(NC(=O)CCc2nc(Cc3ccc(NC(C)=O)cc3)no2)c1 | 47% | 35.6% | -7.14% |
| CC(=O)Nc1ccc(Cc2noc(CCC(=O)Nc3ccc(F)cc3F)n2)cc1 | 34% | 52% | -0.6% |
| CC(=O)Nc1ccc(Cc2noc(CCC(=O)Nc3ccc(F)cc3)n2)cc1 | 26% | 64.4% | 67.86% |
| C#Cc1cccc(NC(=O)CCc2nc(Cc3ccc(NC(C)=O)cc3)no2)c1 | 11% | 84.9% | 61.31% |
| CC(=O)Nc1ccc(Cc2noc(CCC(=O)Nc3cccnc3)n2)cc1 | 9% | 87.7% | 80.95% |
| CC(=O)Nc1ccc(Cc2noc(CCC(=O)Nc3ccc(C(F)(F)F)cc3)n2)cc1 | 46% | 37% | 31.55% |
| O=C([O-])Cc1ccccc1Nc1c(Cl)cccc1Cl.[Na+] [DICLOFENAC SODIUM] | 36% | 50.7% | 77.38% |
| CC(=O)Nc1ccc(Cc2noc(CCC(=O)NCc3ccccc3)n2)cc1 | 17% | 76.7% | -0.6% |
| COc1ccccc1NC(=O)CCc1nc(Cc2ccc(NC(C)=O)cc2)no1 | 9% | 87.7% | 73.81% |
| CC(=O)Nc1ccc(Cc2noc(CCC(=O)Nc3ccccc3F)n2)cc1 | 24% | 67.1% | -23.21% |
| CC(=O)Nc1ccc(Cc2noc(CCC(=O)Nc3cccc(C)c3)n2)cc1 | 61% | 16.4% | 67.26% |
| CC(=O)Nc1ccc(Cc2noc(CCC(=O)O)n2)cc1 | 18% | 75.3% | 46.43% |
| COc1ccc(NC(=O)CCc2nc(Cc3ccc(NC(C)=O)cc3)no2)cc1OC | 3% | 95.9% | 80.36% |
